This is an account of results in ChEMBL document CHEMBL5649170, “Sustained microglial depletion with CSF1R inhibitor impairs parenchymal plaque development in an Alzheimer's disease model” (Nat Commun, 2019).

Series [1] deals with Inhibitor of nuclear factor kappa-B kinase subunit beta (Homo sapiens, UniProt O14920). The series can be described thus: Inhibition of IKBKB (unknown origin).
Series [2] can be described thus: Toxicity in wildtype mouse assessed as time spent in open arm at 1200 ppm administered as rodent chow for 10 to 24 weeks by Elevated plus maze test (reference value: 8.7 to 179.9 sec). As to conditions: in vivo, po, time 10-24 weeks.
In series [3] the target is Proto-oncogene tyrosine-protein kinase Src (Homo sapiens, UniProt P12931). The series can be described thus: Inhibition of SRC (unknown origin).
Series [4] addresses Serine/threonine-protein kinase 4 (Homo sapiens, UniProt Q13043). Briefly: Inhibition of STK4 (unknown origin).
A short description of series [5]: Volume of distribution at steady state in female rat at 1.13 mg/kg, iv administered as single dose. As to conditions: in vivo, read-out: Vdss. It counts as ADME, organism-based.
The target in series [6] is Cyclin-dependent kinase 5/CDK5 activator 1 (Homo sapiens, UniProt Q00535). The series can be described thus: Inhibition of CDK5_p25 (unknown origin). It counts as protein-complex assay.
For series [7], the target named is Vascular endothelial growth factor receptor 3 (Homo sapiens, UniProt P35916). Briefly: Inhibition of FLT4 (unknown origin).
Series [8] in a line: Effect on Clec7a gene expression in wild type mouse hippocampus at 1200 ppm administered as rodent chow starting from 1.5 months and measured after 7 months by RNA-Seq analysis (reference value: 0.034 to 0.503 RPKM). It counts as functional. As to conditions: route po, time 5.5 months, 4015 h. The gist of the method:
(§1)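 WT and 5xFAD mice were treated with 1200 ppm PLX5622 chow or control chow from 1.5 to 7 months of age. Brains were microdissected into cortex, hippocampus and thalamus, and RNA was extracted from tissue powder. Whole-transcriptome RNA-Seq libraries were sequenced, with n = 4 per group per region (48 samples).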

Series [9] can be described thus: Effect on C1qa gene expression in wild type mouse cortex at 1200 ppm administered as rodent chow starting from 1.5 months and measured after 7 months by RNA-Seq analysis (reference value: 16.071 to 20.526 RPKM). The class given is functional. Particulars: route po, time 5.5 months, 4015 h. The gist of the method:
as §1

Series [10] concerns the target Tyrosine-protein kinase Fer (Homo sapiens, UniProt P16591). The series can be described thus: Inhibition of FER (unknown origin).
The target in series [11] is T1, Macrophage colony-stimulating factor 1 receptor (Mus musculus) (UniProt P09581).
T1 sequence (whole entry): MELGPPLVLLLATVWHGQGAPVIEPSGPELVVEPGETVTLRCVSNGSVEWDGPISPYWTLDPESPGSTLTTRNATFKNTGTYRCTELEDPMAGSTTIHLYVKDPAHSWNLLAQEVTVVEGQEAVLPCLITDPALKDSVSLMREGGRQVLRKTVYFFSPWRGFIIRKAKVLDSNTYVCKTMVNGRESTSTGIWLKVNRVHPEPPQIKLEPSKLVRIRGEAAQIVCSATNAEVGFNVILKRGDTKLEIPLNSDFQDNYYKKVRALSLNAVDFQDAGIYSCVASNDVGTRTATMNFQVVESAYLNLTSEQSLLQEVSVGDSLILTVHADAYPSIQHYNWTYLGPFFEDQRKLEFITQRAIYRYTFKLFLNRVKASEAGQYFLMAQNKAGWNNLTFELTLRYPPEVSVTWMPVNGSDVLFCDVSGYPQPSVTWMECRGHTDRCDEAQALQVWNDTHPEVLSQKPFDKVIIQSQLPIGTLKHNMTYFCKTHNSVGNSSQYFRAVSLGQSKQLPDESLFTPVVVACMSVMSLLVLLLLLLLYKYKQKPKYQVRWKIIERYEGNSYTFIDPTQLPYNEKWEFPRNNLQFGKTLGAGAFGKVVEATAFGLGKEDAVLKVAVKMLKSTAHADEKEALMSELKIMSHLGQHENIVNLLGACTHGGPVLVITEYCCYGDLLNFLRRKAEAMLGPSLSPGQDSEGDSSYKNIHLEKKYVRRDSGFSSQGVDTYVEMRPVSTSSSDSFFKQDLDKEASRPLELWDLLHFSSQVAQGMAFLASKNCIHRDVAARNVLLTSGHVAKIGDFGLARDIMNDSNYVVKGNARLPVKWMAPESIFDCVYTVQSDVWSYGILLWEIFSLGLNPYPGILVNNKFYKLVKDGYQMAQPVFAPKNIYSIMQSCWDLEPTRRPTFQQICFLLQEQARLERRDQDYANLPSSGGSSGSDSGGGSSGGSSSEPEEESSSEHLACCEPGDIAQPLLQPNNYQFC
Briefly: In vivo inhibition of CSF1R in wildtype mouse assessed as number of GFAP positive cell per FOV in […] cortex at 1200 ppm administered as rodent chow for 10 to 24 weeks by immunolabelling based confocal microscopic analysis (reference value: 17 to 92). The class given is functional. As to conditions: route po, time 10-24 weeks.

Series [12] addresses Fibroblast growth factor receptor 1 (Homo sapiens, UniProt P11362). The series can be described thus: Inhibition of FGFR1 (unknown origin).
Series [13] concerns Mus musculus. The series can be described thus: Effect on circulating leukocytes in wildtype mouse assessed as percentage of CD45+/PI- cells expressing CD11c at 1200 ppm administered as rodent chow for 10 to 24 weeks (reference value: 4.18 to 10.2 %). The class given is functional. As to conditions: route po, time 10-24 weeks.
The target of series [14] is Dual specificity tyrosine-phosphorylation-regulated kinase 1A (Homo sapiens, UniProt Q13627). The series can be described thus: Inhibition of DYRK1A (unknown origin).
Series [15] is described as follows: Cmax in female rat at 45 mg/kg, po administered as single dose via gavage. It counts as ADME, organism-based. Particulars: in vivo.
Series [16] is described as follows: Prevention of Gls gene downregulation in 5XFAD mouse hippocampus assessed as percent change in Reads Per kilo base per Million mapped reads at 1200 ppm administered as rodent chow starting from 1.5 months and measured after 7 months by RNA-Seq analysis (reference value: 58.522 to 73.849 %). It counts as functional. As to conditions: route po, time 5.5 months, 4015 h.

The test system of series [17] is Mus musculus. Briefly: Prevention of P2ry12 gene upregulation in 5XFAD mouse hippocampus at 1200 ppm administered as rodent chow starting from 1.5 months and measured after 7 months by Nanostring analysis. The class given is functional, tissue-based. As to conditions: route po, time 5.5 months.
For series [18], the target named is MAP/microtubule affinity-regulating kinase 4 (Homo sapiens, UniProt Q96L34). Briefly: Inhibition of MARK4 (unknown origin).
Series [19] relates to Mus musculus. Briefly: Prevention of Apc gene downregulation in 5XFAD mouse hippocampus at 1200 ppm administered as rodent chow starting from 1.5 months and measured after 7 months by Nanostring analysis. As to conditions: route po, time 5.5 months. The class given is functional, tissue-based.
Series [20] can be described thus: Prevention of St8sia5 gene downregulation in 5XFAD mouse hippocampus assessed as percent change in Reads Per kilo base per Million mapped reads at 1200 ppm administered as rodent chow starting from 1.5 months and measured after 7 months by RNA-Seq analysis (reference value: 42.024 to 86.833 %). The class given is functional. Particulars: route po, time 5.5 months, 4015 h.

The target in series [21] is Leucine-rich repeat serine/threonine-protein kinase 2 (Homo sapiens, UniProt Q5S007). The series can be described thus: Inhibition of LRRK2 (unknown origin).
Series [22] deals with PI3-kinase p110-alpha/p85-alpha (Homo sapiens, UniProt P42336). The series can be described thus: Inhibition of PIK3CA/PIK3R1 (unknown origin). The class given is protein-complex assay.
Series [23] in a line: Effect on St8sia5 gene expression in wildtype mouse hippocampus assessed as percent change in Reads Per kilo base per Million mapped reads at 1200 ppm administered as rodent chow starting from 1.5 months and measured after 7 months by RNA-Seq analysis (reference value: 83.570 to 112.150 %). It counts as functional. As to conditions: route po, time 5.5 months, 4015 h.
The target in series [24] is Protein kinase C epsilon type (Homo sapiens, UniProt Q02156). Briefly: Inhibition of PRKCE (unknown origin).

Active and inactive are the calls of the source. No cut-off for these calls is given here.

Sequence of Tyrosine-protein kinase Fer (P16591 whole entry): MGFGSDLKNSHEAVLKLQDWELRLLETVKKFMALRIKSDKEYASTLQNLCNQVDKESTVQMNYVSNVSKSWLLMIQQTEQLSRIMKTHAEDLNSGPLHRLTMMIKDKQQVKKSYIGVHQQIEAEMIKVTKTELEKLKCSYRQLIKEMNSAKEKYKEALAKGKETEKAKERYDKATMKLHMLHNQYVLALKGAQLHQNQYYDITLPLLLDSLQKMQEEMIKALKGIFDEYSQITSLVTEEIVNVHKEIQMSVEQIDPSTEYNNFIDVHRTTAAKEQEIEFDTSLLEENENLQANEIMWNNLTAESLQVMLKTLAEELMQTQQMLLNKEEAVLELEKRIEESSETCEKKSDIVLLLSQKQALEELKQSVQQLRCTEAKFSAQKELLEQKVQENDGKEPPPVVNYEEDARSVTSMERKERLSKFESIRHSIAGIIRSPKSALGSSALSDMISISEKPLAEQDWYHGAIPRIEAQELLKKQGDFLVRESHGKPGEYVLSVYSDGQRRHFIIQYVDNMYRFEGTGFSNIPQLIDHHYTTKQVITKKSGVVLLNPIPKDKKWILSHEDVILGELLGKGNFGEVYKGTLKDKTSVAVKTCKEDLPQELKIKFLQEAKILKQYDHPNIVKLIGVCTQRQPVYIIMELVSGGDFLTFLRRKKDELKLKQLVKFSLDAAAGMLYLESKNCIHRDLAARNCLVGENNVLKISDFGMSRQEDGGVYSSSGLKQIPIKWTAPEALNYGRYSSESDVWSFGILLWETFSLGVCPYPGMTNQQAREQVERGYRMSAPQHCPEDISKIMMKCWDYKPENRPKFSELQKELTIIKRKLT
Sequence of Vascular endothelial growth factor receptor 3 (P35916 whole entry): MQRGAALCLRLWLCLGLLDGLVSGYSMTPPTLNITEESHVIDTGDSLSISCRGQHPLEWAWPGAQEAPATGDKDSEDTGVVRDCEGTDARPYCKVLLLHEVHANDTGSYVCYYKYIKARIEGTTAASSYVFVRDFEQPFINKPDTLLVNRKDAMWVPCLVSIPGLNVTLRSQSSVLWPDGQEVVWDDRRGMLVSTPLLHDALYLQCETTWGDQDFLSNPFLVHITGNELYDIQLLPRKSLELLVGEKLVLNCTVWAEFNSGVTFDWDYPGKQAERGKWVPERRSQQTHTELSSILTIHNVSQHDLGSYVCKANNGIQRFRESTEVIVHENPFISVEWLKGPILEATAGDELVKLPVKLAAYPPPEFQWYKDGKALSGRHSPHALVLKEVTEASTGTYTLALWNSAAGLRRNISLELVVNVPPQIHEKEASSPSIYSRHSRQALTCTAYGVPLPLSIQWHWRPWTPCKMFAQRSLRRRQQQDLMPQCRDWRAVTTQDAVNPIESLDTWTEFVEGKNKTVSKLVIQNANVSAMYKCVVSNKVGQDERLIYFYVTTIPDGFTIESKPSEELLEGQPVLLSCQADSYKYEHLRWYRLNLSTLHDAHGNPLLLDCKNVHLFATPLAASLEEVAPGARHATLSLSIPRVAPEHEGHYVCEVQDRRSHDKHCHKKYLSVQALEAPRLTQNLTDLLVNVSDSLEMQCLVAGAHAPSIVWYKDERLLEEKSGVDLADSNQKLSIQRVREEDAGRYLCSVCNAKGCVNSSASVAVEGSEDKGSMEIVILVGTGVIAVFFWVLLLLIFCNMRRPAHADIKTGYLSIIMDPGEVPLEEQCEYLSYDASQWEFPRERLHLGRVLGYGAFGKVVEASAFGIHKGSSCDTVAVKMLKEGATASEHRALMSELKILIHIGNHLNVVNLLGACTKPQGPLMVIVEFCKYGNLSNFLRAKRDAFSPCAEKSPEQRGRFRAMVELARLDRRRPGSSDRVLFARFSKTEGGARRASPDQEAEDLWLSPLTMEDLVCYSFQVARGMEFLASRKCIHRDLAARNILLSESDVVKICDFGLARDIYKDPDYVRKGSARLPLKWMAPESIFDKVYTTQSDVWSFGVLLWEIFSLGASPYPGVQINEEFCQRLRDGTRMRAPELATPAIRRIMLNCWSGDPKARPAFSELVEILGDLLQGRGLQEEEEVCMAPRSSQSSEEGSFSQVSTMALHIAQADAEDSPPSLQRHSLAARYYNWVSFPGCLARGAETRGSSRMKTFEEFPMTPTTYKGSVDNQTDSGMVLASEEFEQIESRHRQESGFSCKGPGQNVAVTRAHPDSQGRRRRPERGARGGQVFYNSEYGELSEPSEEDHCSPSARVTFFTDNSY
Sequence of Cyclin-dependent kinase 5/CDK5 activator 1 (Q00535 whole entry): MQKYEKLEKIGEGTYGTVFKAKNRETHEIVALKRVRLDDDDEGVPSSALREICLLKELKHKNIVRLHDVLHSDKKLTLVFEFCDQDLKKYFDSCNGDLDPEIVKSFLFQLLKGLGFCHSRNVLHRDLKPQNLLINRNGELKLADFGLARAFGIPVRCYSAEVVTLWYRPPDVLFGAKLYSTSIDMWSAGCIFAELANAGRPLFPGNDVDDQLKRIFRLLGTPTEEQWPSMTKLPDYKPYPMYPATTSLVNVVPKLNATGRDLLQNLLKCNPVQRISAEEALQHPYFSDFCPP
Sequence of Cyclin-dependent kinase 5/CDK5 activator 1 (Q15078 whole entry, further chain): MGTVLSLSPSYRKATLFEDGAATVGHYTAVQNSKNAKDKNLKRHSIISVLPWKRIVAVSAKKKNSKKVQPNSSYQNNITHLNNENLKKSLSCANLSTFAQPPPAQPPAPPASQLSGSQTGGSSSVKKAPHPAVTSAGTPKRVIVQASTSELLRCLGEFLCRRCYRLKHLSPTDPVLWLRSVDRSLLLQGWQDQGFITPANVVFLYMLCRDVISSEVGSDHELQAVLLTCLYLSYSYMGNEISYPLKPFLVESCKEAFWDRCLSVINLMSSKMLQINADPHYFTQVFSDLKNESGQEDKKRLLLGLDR
Sequence of PI3-kinase p110-alpha/p85-alpha (P27986 whole entry): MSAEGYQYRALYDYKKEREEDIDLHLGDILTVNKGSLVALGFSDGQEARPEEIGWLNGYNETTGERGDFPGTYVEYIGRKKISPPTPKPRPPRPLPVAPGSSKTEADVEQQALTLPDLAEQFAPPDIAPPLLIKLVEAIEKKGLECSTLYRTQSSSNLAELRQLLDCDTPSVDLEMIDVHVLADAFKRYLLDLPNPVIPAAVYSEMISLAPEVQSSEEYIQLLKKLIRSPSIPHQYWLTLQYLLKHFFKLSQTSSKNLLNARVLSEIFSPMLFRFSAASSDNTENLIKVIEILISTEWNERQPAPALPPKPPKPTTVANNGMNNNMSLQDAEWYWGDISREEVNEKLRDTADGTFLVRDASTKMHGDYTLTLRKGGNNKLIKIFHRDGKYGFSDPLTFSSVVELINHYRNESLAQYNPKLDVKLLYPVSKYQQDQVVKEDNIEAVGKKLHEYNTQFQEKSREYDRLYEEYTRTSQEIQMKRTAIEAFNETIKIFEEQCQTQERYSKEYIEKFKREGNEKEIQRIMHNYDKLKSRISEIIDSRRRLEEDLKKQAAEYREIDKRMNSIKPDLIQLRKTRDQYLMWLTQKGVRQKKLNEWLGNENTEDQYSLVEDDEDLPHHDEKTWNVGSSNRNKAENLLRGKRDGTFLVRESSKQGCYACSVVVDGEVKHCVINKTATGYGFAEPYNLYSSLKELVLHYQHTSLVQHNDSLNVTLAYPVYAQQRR
Sequence of PI3-kinase p110-alpha/p85-alpha (P42336 whole entry): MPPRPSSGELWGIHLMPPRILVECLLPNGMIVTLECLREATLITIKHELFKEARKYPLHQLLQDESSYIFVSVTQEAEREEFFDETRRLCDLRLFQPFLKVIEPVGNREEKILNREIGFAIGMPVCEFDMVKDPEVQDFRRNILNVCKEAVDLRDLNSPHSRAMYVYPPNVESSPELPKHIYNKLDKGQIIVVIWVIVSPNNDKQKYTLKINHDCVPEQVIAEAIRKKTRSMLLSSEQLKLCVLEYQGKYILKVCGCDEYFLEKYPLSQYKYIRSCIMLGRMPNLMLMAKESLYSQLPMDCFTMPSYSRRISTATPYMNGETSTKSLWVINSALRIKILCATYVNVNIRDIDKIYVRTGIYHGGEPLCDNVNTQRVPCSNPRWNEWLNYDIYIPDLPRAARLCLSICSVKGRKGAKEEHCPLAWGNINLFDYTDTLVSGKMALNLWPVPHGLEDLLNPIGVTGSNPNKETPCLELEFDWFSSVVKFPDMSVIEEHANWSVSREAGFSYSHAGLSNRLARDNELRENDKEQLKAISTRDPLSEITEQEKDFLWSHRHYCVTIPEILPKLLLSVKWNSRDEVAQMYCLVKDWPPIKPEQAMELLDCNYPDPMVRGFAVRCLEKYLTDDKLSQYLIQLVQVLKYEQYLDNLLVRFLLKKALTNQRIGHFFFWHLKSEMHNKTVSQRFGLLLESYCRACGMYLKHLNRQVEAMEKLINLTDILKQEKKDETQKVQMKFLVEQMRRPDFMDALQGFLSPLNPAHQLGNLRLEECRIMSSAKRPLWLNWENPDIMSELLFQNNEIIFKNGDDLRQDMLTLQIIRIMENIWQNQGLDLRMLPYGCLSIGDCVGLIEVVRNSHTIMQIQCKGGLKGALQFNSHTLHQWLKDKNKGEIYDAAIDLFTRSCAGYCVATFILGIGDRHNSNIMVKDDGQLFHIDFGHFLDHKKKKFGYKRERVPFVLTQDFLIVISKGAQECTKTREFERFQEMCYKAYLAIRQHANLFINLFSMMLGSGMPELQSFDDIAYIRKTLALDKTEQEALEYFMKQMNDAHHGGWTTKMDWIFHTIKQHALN
Sequence of Serine/threonine-protein kinase 4 (Q13043 whole entry): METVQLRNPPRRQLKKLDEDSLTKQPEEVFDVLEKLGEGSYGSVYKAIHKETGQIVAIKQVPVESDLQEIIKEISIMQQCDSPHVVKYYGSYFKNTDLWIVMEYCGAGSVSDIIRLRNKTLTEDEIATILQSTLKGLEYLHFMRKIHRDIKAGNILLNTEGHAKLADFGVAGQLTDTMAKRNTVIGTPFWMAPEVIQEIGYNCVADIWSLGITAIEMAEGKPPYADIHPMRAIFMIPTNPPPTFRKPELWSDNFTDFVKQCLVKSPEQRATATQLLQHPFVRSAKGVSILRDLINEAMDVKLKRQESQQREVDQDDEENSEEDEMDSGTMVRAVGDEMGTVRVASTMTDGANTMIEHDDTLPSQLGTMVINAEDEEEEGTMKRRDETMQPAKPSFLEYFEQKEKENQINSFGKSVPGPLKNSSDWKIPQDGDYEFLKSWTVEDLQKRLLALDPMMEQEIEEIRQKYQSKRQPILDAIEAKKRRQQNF

For orientation: IC50 means the midpoint of a concentration-inhibition curve. Read a high IC50 as weaker potency in that assay. By Cmax is commonly meant the highest concentration seen after dosing. As to `COc1ncc(F)cc1CNc1ccc(Cc2c[nH]c3ncc(C)cc23)c(F)n1` [PLX-5622], the IC50 in [1], in [3], in series [4], in series [6], in series [7] and in series [10] was over 1000 nM each time. The IC50 in [12], in [14], in series [18], in series [21], in [22] and in series [24] was over 1000 nM each time. Also, the Time in series [2] is recorded as 11.9 s. The Vd in series [5] came to 1 L/kg. In addition, the Activity in [8] was 0.04 RPKM; in series [9], 0 RPKM; in series [11], 7; in series [13] it was 3.32%; in [16], 77.958%; in series [20] it was 74.641%. The Activity in series [23] is 65.471%. The same molecule registered a Cmax in series [15] of 15600 ng/mL. For the same molecule, the result in series [17] and in [19] was Active.
